Assays:
[1] = folding enthalpy; higher = less favourable; fluorescence melt of hairpins on a sequencing array, two-state fit; conditions: sodium 0.088 M
Outline: (§1)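 Hairpins were imaged by Cy3 fluorescence on a sequenced MiSeq flow cell with annealed Cy3 and quencher oligos, in 50 mM Na-HEPES pH 8.0, 25 mM NaCl, in 2.5 °C steps up to 60 °C. Bootstrapped two-state fits of normalised signals gave melting temperature and folding enthalpy. Four replicates were combined by inverse variance, and fitted temperatures were raised by 9.35 °C to match UV melts.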

[2] = melting temperature; fluorescence melt of hairpins on a sequencing array, two-state fit, raised by 9.35 °C to match UV melts; conditions: sodium 0.088 M
Outline: as §1

Sequence | folding enthalpy [1] [kcal/mol] | Tm [2] [°C]
GAAGAGCCGAAAGGCTTC (((..(((....)))))) | -9.43 | 31.6
GTGGGCGGAAACGTCCAC ((((.((....)).)))) | -41.7 | 64.7
GCGTGTGGAAACACATGC ((.((((....)))).)) | -42 | 57.5
GATCCGTCACGGATC ((((((...)))))) | -34.7 | 60.6
GTGTATGGAAACATATAC ((.((((....)))).)) | -37 | 37.8
GGGTCCGAAAGGAGACCC ((((((....)))..))) | -22 | 53.1
GGTGACGCGAAAGCGACC (((..(((....)))))) | -12.1 | 40.4
GCAGGACGAAAGTCGTGC (((.(((....))).))) | -42.8 | 62.6
GCCCTCGAAAGAGCCGGC ((((((....)))..))) | -18.4 | 40.4
GATCATGCTAATGATC ((((((....)))))) | -42.7 | 57.2
CGCTGCGGAAACGCCGCG (((.(((....))).))) | -29.1 | 56.5
GAGGAACGAAAGTTACTC (((.(((....))).))) | -39.3 | 54.5
GATCCCCGTCGGGATC ((((((....)))))) | -32.4 | 62.8
GGTATGGGAAACCATACC (((((((....))))))) | -45.3 | 58
GCCCCGCGAAAGCGGTGC ((.((((....)))).)) | -15.7 | 61.5
GATCTGTCGCAGATC ((((((...)))))) | -24.5 | 48.5
GATCACATACGTGATC ((((((....)))))) | -41.2 | 57.4
GATACTGGAAACAGCATC (((.(((....))).))) | -27.5 | 34.2
GTGTTTCGAAAGAATCAC (((.(((....))).))) | -39.3 | 45
GATCTTATCCAAGATC ((((((....)))))) | -31.6 | 42.6
GCGGGACTCCGC ((((....)))) | -27.3 | 67.7
GGCAGACCGAAAGGTGCC (((..(((....)))))) | -35 | 55.4
CGAGTCGGAAACGAGTCG (((.(((....))).))) | -35.9 | 55.9
GATCACGGCTGTGATC ((((((....)))))) | -44.5 | 62.3

Sequence | folding enthalpy [1] [kcal/mol] | Tm [2] [°C]
GCAAACGAAAGTTCTGC ((((((....))).))) | -20.5 | 37.2
GTAACCGAAAGGTGCTAC ((((((....)))..))) | -13.1 | 39.1
CGTTCGGAAACGAAAACG ((((((....)))..))) | -24.8 | 34.9
GGATAGGGAAACCTACCC ((.((((....)))).)) | -21.9 | 35.2
GTTCACGAAAGTGGAAC ((((((....))).))) | -19.1 | 45.4
GATCTGGCTACAGATC ((((((....)))))) | -42 | 59.4
GGTTCCCGAAAGGGTACC (((.(((....))).))) | -33.6 | 57.5
GAATAACGAAAGTTCTTC (((.(((....))).))) | -20.7 | 32.2
GTAGTACGAAAGTAGTAC (((.(((....))).))) | -33.5 | 47.3
GATCGTATATACGATC ((((((....)))))) | -35.1 | 56.6
GCGGTACGAAAGTATCGC (((.(((....))).))) | -56.1 | 64.7
GCAGGGCGAAAGCCGGGC ((..(((....)))..)) | -17.4 | 56.9
GATCAACACTTTGATC ((((((....)))))) | -37.8 | 47.6
GTTTATGCGAAAGCAAAC (((..(((....)))))) | -8.45 | 28.1
GATCCACAGGTGGATC ((((((....)))))) | -40.9 | 57
GATCTAATCCTAGATC ((((((....)))))) | -25.6 | 38.3
GATCTCCGATGAGATC ((((((....)))))) | -31.3 | 50.7
GAGCGCGAAAGCGAACTC ((((((....)))..))) | -15.2 | 49
GTACCCGGAAACGGATAC (((.(((....))).))) | -24.3 | 42.2
CGGTACGGAAACGTTCCG (((.(((....))).))) | -32.4 | 49.8
GTAACGGGAAACCGCTAC (((.(((....))).))) | -24.4 | 39.9
GATCTCCCTAGAGATC ((((((....)))))) | -36.2 | 55.7
GATCAGTAGTCTGATC ((((((....)))))) | -37 | 50.2
GATCTCGTAGAGATC ((((((...)))))) | -37.2 | 67.9

Sequence | folding enthalpy [1] [kcal/mol] | Tm [2] [°C]
GCGTCAATACGC ((((....)))) | -22.8 | 51.4
GATCCCTGGGGGGATC ((((((....)))))) | -37.2 | 63.9
GAACCCCGAAAGGGCTTC (((.(((....))).))) | -15.3 | 34.3
GGGCCGGGAAACCGACCC (((.(((....))).))) | -43.9 | 57.5
GAGCGAGCGAAAGCTCTC (((..(((....)))))) | -8.27 | 35.5
GATCCAGTCTTGGATC ((((((....)))))) | -43.5 | 53.5
GTTGCTGGAAACAGTAGC (.(.(((....))).).) | -19.7 | 35.3
GGACTCGAAAGAGTGTCC ((((((....)))..))) | -16.9 | 40.7
GGGTCCGGAAACGGACTC (.(((((....))))).) | -15.2 | 61.3
GATCTTCTAAAGATC ((((((...)))))) | -30.9 | 42.9
CGCGTCCGGAAACGGGCG (((..(((....)))))) | -14 | 55.2
GTATTCGGAAACGAGTAC (((.(((....))).))) | -28.6 | 43.6
GGATATCGAAAGATGTCC (((.(((....))).))) | -38.9 | 52
GCGGCCGAAAGGCCACGC ((((((....)))..))) | -13.6 | 65.1
GTAGTAGGAAACTGCTAC ((((.((....)).)))) | -30.5 | 44.7
GCTAGACGAAAGTCAAGC (((.(((....))).))) | -30.4 | 52.7
GCGGCGACCCGC ((((....)))) | -15.4 | 57.3
GTTGGTGGAAACATCAAC ((((.((....)).)))) | -37.8 | 46.5
GGACGCGAAAGCGGATCC ((((((....)))..))) | -12.3 | 47.5
CGTTCGGAAACGAAGACG ((((((....)))..))) | -26.2 | 34.9
GATCCTGCTAGGATC ((((((...)))))) | -34 | 54.8
GTCTTCGAAAGAAGGGAC ((((((....)))..))) | -14.1 | 32.9
GTATCCCGAAAGGGTAC (((.(((....)))))) | -17.9 | 49
GTAGACGGAAACGCCTAC ((((.((....)).)))) | -32.3 | 45.3

Sequence | folding enthalpy [1] [kcal/mol] | Tm [2] [°C]
GACGGCGAAAGCCGAGTC ((((((....)))..))) | -8.09 | 45.8
GGTAGCGAAAGCTCGACC ((((((....)))..))) | -15.1 | 34.6
GGAGGCGAAAGCCGATCC ((((((....)))..))) | -9.71 | 51.8
GATCTCGATGAGATC ((((((...)))))) | -37.2 | 53
ACAGTGAAAACTGT (((((....))))) | -19.2 | 45.7
GATCCAAACCTGGATC ((((((....)))))) | -40.8 | 49.8
GCGAGAATTCGC ((((....)))) | -21.8 | 55.3
GAAGCGGGAAACCGCTCC (.(((((....))))).) | -10.3 | 42.5
GCGAACGAAAGTTTTCGC ((((((....)))..))) | -26.6 | 44.1
GACGTTGGAAACAACACC (..((((....))))..) | -9.55 | 25.2
GCGGCCGAAAGGCAACGC ((((((....)))..))) | -19.1 | 64.3
GCTAGAGGAAACTCCAGC (((.(((....))).))) | -22.2 | 34.8
GGAGCACGAAAGTGATCC (((.(((....))).))) | -38.3 | 66.2
GCCGTCCGAAAGGAGGC (((.(((....)))))) | -27.4 | 58.4
GTAACGGAAACGTTAC ((((((....)))))) | -40.2 | 56.3
GAACACCGAAAGGTATTC (((.(((....))).))) | -25 | 37.8
GTGAATGGAAACATTCAC (((((((....))))))) | -45.6 | 56.9
GATCAGATGCTGATC ((((((...)))))) | -30.6 | 49.4
GCACCTCGAAAGAGTGC (((.(((....)))))) | -46.4 | 53.3
GCCCGGACGAAAGTCGGC (((..(((....)))))) | -14.5 | 50.9
CGGAACGGAAACGTCCG (((.(((....)))))) | -30.1 | 47.8
